pIC50: −log10 of the molar value.
How the values were obtained:
HEK293 = assay: Cytotoxicity against HEK293 cells assessed as growth inhibition after 3 days by MTT assay; format: cell-based; conditions: Homo sapiens, HEK293, 72 h
In short: (§1)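 5 × 10³ cells per well (HT-29, MCF-7 or HEK-293) exposed for 3 days at 37 °C, 5% CO2, humidified. MTT (5 mg/ml in PBS) added for a further 4 h at 37 °C. Formazan dissolved in 0.04 N HCl/2-propanol and read at 550 nm. Run in triplicate. IC50 taken as the concentration giving 50% growth inhibition.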

[1] = Selectivity ratio of IC50 for HEK293 cells to IC50 for human HT-29 cells; format: ADME, cell-based; conditions: HEK293 cells versus HT-29 cells, read-out: Ratio IC50
HT-29 [2] = assay: Cytotoxicity against human HT-29 cells assessed as growth inhibition after 3 days by MTT assay; format: functional, cell-based; conditions: HT-29, 72 h; in short: as §1
MCF7 = assay: Cytotoxicity against human MCF7 cells assessed as growth inhibition after 3 days by MTT assay; format: functional, cell-based; conditions: MCF7, 72 h; in short: as §1
[3] = Selectivity ratio of IC50 for HEK293 cells to IC50 for human MCF7 cells; format: ADME, cell-based; conditions: HEK293 cells versus MCF7 cells, read-out: Ratio IC50
HT-29 [4] = assay: Antiangiogenic activity in human HT-29 cells assessed as inhibition of VEGF production at < IC50 after 72 hrs by ELISA relative to control; values are per cent of control
HT-29 [5] = assay: Antiangiogenic activity in human HT-29 cells assessed as inhibition of VEGF mRNA expression at < IC50 after 48 hrs by RT-PCR analysis relative to control; values are per cent of control
HT-29 [6] = assay: Inhibition of c-myc mRNA expression in human HT-29 cells after 48 hrs by RT-PCR analysis relative to control; format: functional
In short: (§2)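 HT-29 cells grown to 70–80% confluence and serum-starved 24 h, then treated in DMSO for 48 h. Total RNA extracted, converted to cDNA and PCR-amplified with gene-specific primers. PCR cycles were VEGF 94 °C 30 s/58 °C 1 min/72 °C 1 min 50 s; hTERT 94 °C 1 min/57 °C 1 min/72 °C 1 min 30 s; c-Myc as VEGF. Agarose gel bands quantified by densitometry and normalized to β-actin. DMSO control set to 100%. At least three measurements per case, mean ± SEM, one-sample t-test.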

HT-29 [7] = assay: Inhibition of TERT mRNA expression in human HT-29 cells after 48 hrs by RT-PCR analysis relative to control; format: functional; in short: as §2

SMILES | pIC50 (HEK293) | selectivity ratio [1] | pIC50 (HT-29 [2]) | pIC50 (MCF7) | selectivity ratio [3] | level, % of control (HT-29 [4]) | level, % of control (HT-29 [5]) | inhibition (INH) (HT-29 [6]) | inhibition (INH) (HT-29 [7])
COc1ccc(/C=C/CCCOc2cc(/C=C\c3cc(OC)c(OC)c(OC)c3)ccc2OC)cc1 | 4.06 | 1.9 | 4.33 | 4.80 | 5.5 | 50% |  |  | 
C=CCOc1cc(/C=C\c2cc(OC)c(OC)c(OC)c2)ccc1OC | 4.36 | 1.5 | 4.54 | 4.92 | 3.6 | 51% |  |  | 
C/C=C/COc1cc(/C=C\c2cc(OC)c(OC)c(OC)c2)ccc1OC | 3.87 | 0.8 | 3.79 | 5.27 | 25 | 44% | 69% | 92% | 96%
COc1ccc(/C=C\c2cc(OC)c(OC)c(OC)c2)cc1OCc1ccccc1 | 4.82 | 0.4 | 4.41 | 4.23 | 0.3 | 79% |  |  | 
COc1ccc(COc2cc(/C=C\c3cc(OC)c(OC)c(OC)c3)ccc2OC)cc1 | 4.19 | 1.4 | 4.33 | 4.32 | 1.3 | 57% |  |  | 
COc1ccc(/C=C\c2cc(OC)c(OC)c(OC)c2)cc1OCc1ccc(Br)cc1 | 4.35 | 0.4 | 3.97 | 4.54 | 1.6 | 99% |  |  | 
COc1ccccc1/C=C/CCCOc1cc(/C=C\c2cc(OC)c(OC)c(OC)c2)ccc1OC | < 3.40 | > 4.6 | 4.07 | 4.68 | > 19 | 52% |  |  | 
COc1cccc(/C=C/CCCOc2cc(/C=C\c3cc(OC)c(OC)c(OC)c3)ccc2OC)c1 | 4.41 | 1.6 | 4.60 | 4.39 | 1 | 38% | 97% | 60% | 63%
COCOc1ccccc1/C=C/CCCOc1cc(/C=C\c2cc(OC)c(OC)c(OC)c2)ccc1OC | 3.97 | 11 | 5.02 | 5.36 | 24.1 | 42% | 80% | 75% | 76%
COCOc1cccc(/C=C/CCCOc2cc(/C=C\c3cc(OC)c(OC)c(OC)c3)ccc2OC)c1 | 4.52 | 0.5 | 4.23 | 5.10 | 3.7 | 51% | 90% | 72% | 79%
COCOc1ccc(/C=C/CCCOc2cc(/C=C\c3cc(OC)c(OC)c(OC)c3)ccc2OC)cc1 | 4.60 | 3.6 | 5.15 | 4.38 | 0.6 | 51% | 66% | 58% | 60%
COc1ccc(/C=C\c2cc(OC)c(OC)c(OC)c2)cc1OCCC/C=C/c1ccc(F)cc1 | 3.94 | 1.2 | 4.01 | 4.80 | 7.2 | 57% |  |  | 
COc1ccc(/C=C\c2cc(OC)c(OC)c(OC)c2)cc1OCCC/C=C/c1ccc(Cl)cc1 | 3.95 | 6.2 | 4.74 | 4.40 | 2.8 | 60% |  |  | 
COc1ccc(/C=C\c2cc(OC)c(OC)c(OC)c2)cc1OCCC/C=C/c1ccc(Br)cc1 | 4.26 | 5 | 4.96 | 4.43 | 1.5 | 48% | 73% | 35% | 39%
COc1ccc(/C=C\c2cc(OC)c(OC)c(OC)c2)cc1O [COMBRETASTATIN A4] | 4.60 | 5.9 | 5.38 | 6.00 | 25 | 47% | 91% | 99% | 74%
